Data reported in ChEMBL document CHEMBL1124549, “N-azamonobactams. 2. Synthesis of some N-iminoacetic acid and N-glycyl analogues” (1989).
Converted amounts (≈) assume the structure as drawn.

What was measured:
Type in all cases: functional
[1] = test system: Escherichia coli; experiment: In vitro antibacterial activity against MOR-84-20 strain of Escherichia coli
Procedure, shortened: (§1)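 Agar dilution on Mueller-Hinton agar holding 2-fold decreasing drug concentrations. Agar surfaces were spot-inoculated with (1-5) × 10^4 CFU per strain using a replicating device. Plates were incubated 18 h at 35 °C. MIC was recorded as the lowest concentration inhibiting growth of the strain.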

[2] = test system: Klebsiella pneumoniae; experiment: In vitro antibacterial activity against IO-83-5 strain of Klebsiella pneumoniae; procedure, shortened: as §1
[3] = test system: Klebsiella pneumoniae; experiment: In vitro antibacterial activity against MOR-84-24 strain of Klebsiella pneumoniae; procedure, shortened: as §1
[4] = test system: Serratia marcescens; experiment: In vitro antibacterial activity against MOR-84-41 strain of Serratia marcescens; procedure, shortened: as §1
[5] = test system: Escherichia coli; experiment: In vitro antibacterial activity against VGH-84-19 strain of Escherichia coli; procedure, shortened: as §1
[6] = test system: Morganella morganii; experiment: In vitro antibacterial activity against MOR-84-45 strain of Morganella morganii; procedure, shortened: as §1
[7] = test system: Klebsiella pneumoniae; experiment: In vitro antibacterial activity against CMC-84-31 strain of Klebsiella pneumoniae; procedure, shortened: as §1
[8] = test system: Morganella morganii; experiment: In vitro antibacterial activity against VGH-84-12 strain of Morganella morganii; procedure, shortened: as §1
[9] = test system: Serratia marcescens; experiment: In vitro antibacterial activity against IO-83-63 strain of Serratia marcescens; procedure, shortened: as §1
[10] = test system: Escherichia coli; experiment: In vitro antibacterial activity against ATCC 25922 strain of Escherichia coli; procedure, shortened: as §1
[11] = test system: Citrobacter koseri; experiment: In vitro antibacterial activity against J-82-24 strain of Citrobacter diversus; procedure, shortened: as §1
[12] = test system: Escherichia coli; experiment: In vitro antibacterial activity against CMC-84-50 strain of Escherichia coli; procedure, shortened: as §1
[13] = test system: Morganella morganii; experiment: In vitro antibacterial activity against CMC-84-38 strain of Morganella morganii; procedure, shortened: as §1
[14] = test system: Enterobacter cloacae; experiment: In vitro antibacterial activity against MOR-84-30 strain of Enterobacter cloacae
[15] = test system: Providencia stuartii; experiment: In vitro antibacterial activity against CMC-83-3 strain of Providencia stuartii; procedure, shortened: as §1
[16] = test system: Serratia marcescens; experiment: In vitro antibacterial activity against CMC-83-74 strain of Serratia marcescens; procedure, shortened: as §1
[17] = test system: Enterobacter cloacae; experiment: In vitro antibacterial activity against K-84-10 strain of Enterobacter cloacae
[18] = In vitro antibacterial activity against IO-83-21 strain of Proteus rettgeri; details: Providencia rettgeri; procedure, shortened: as §1
[19] = test system: Enterobacter cloacae; experiment: In vitro antibacterial activity against VGH-84-39 strain of Enterobacter cloacae

MIC [1] | MIC [2] | MIC [3] | MIC [4] | MIC [5] | MIC [6] | MIC [7] | MIC [8] | MIC [9] | MIC [10] | MIC [11] | MIC [12] | MIC [13] | MIC [14] | MIC [15] | MIC [16] | MIC [17] | MIC [18] | MIC [19] | Structure (SMILES)
2 µg/mL (≈ 5.88 µM) | 4 µg/mL (≈ 11.8 µM) | 8 µg/mL (≈ 23.5 µM) | 4 µg/mL (≈ 11.8 µM) | 2 µg/mL (≈ 5.88 µM) | 16 µg/mL (≈ 47 µM) | 2 µg/mL (≈ 5.88 µM) | 4 µg/mL (≈ 11.8 µM) | 8 µg/mL (≈ 23.5 µM) | 8 µg/mL (≈ 23.5 µM) | 4 µg/mL (≈ 11.8 µM) | 2 µg/mL (≈ 5.88 µM) | 8 µg/mL (≈ 23.5 µM) | 32 µg/mL (≈ 94 µM) | 2 µg/mL (≈ 5.88 µM) | 16 µg/mL (≈ 47 µM) | 4 µg/mL (≈ 11.8 µM) | 0.12 µg/mL (≈ 0.353 µM) | 8 µg/mL (≈ 23.5 µM) | CO/N=C(/C(=O)NC1CN(/N=C/C(=O)O)C1=O)c1csc(N)n1 (stereo unspecified)
> 128 µg/mL | > 128 µg/mL | > 128 µg/mL | > 128 µg/mL | > 128 µg/mL | > 128 µg/mL | > 128 µg/mL | > 128 µg/mL | > 128 µg/mL | > 128 µg/mL | > 128 µg/mL | > 128 µg/mL | > 128 µg/mL | > 128 µg/mL | > 128 µg/mL | > 128 µg/mL | > 128 µg/mL | 64 µg/mL (≈ 187 µM) | > 128 µg/mL | CO/N=C(/C(=O)NC1CN(NCC(=O)O)C1=O)c1csc(N)n1 (stereo unspecified)
8 µg/mL (≈ 20.9 µM) | 8 µg/mL (≈ 20.9 µM) | 16 µg/mL (≈ 41.8 µM) | 32 µg/mL (≈ 83.7 µM) | 8 µg/mL (≈ 20.9 µM) | 128 µg/mL (≈ 335 µM) | 8 µg/mL (≈ 20.9 µM) | 64 µg/mL (≈ 167 µM) | 32 µg/mL (≈ 83.7 µM) | 8 µg/mL (≈ 20.9 µM) | 16 µg/mL (≈ 41.8 µM) | 4 µg/mL (≈ 10.5 µM) | 32 µg/mL (≈ 83.7 µM) | 64 µg/mL (≈ 167 µM) | 32 µg/mL (≈ 83.7 µM) | 128 µg/mL (≈ 335 µM) | 8 µg/mL (≈ 20.9 µM) | 0.5 µg/mL (≈ 1.31 µM) | 16 µg/mL (≈ 41.8 µM) | C=CCOC(=O)CNN1CC(NC(=O)/C(=N/OC)c2csc(N)n2)C1=O (stereo unspecified)

Structure (SMILES) | MIC [1] | MIC [2] | MIC [3] | MIC [4] | MIC [5] | MIC [6] | MIC [7] | MIC [8] | MIC [9] | MIC [10] | MIC [11] | MIC [12] | MIC [13] | MIC [14] | MIC [15] | MIC [16] | MIC [17] | MIC [18] | MIC [19]
C[C@H]1[C@H](NC(=O)/C(=N\OC(C)(C)C(=O)O)c2csc(N)n2)C(=O)N1S(=O)(=O)O [AZTREONAM] | 0.06 µg/mL (≈ 0.138 µM) |  | 0.06 µg/mL (≈ 0.138 µM) | 0.06 µg/mL (≈ 0.138 µM) | 0.06 µg/mL (≈ 0.138 µM) | 0.015 µg/mL (≈ 0.0344 µM) | 0.03 µg/mL (≈ 0.0689 µM) | 0.03 µg/mL (≈ 0.0689 µM) |  | 0.06 µg/mL (≈ 0.138 µM) | 0.03 µg/mL (≈ 0.0689 µM) | 0.06 µg/mL (≈ 0.138 µM) | 0.015 µg/mL (≈ 0.0344 µM) |  | 0.015 µg/mL (≈ 0.0344 µM) | 0.25 µg/mL (≈ 0.574 µM) |  | 0.002 µg/mL (≈ 0.00459 µM) | 
